Data on eleven compounds can be found in ChEMBL document CHEMBL1127075, “Structural modification of 5-aryl-2,3-dihydroimidazo[2,1-a]isoquinoline platelet activating factor receptor antagonists” (J Med Chem, 1993).

SMILES strings stand for the structures.

The test system of assay [1] is Cavia porcellus. Put plainly: In vivo PAF induced bronchoconstriction tested in guinea pig at 20 mg/kg dose. In kind it is functional. The procedure, abridged:
(§1)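 Anesthetized guinea pigs given compound po in H2O at 20 mg/kg, 2 h before iv PAF (0.05 mg/kg); percent inhibition of bronchoconstriction (Konzett-Rosler) or hemoconcentration, three to five animals.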

The subject of assay [2] is Cavia porcellus. Put plainly: In vivo PAF induced hemoconcentration tested in guinea pig at 20 mg/kg dose. In kind it is functional. The procedure, abridged: as §1
Assay [3] has as its target Platelet-activating factor receptor (Homo sapiens, UniProt P25105). Put plainly: In vitro PAF antagonistic activity by determining [3H]PAF binding to the PAF-receptor of human platelets. A digest of the protocol:
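Human platelets incubated with [3H]PAF; free ligand removed by centrifugation, bound radioactivity counted 1 min by liquid scintillation. Specific binding = total minus nonspecific binding (0.37 mM unlabeled PAF).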

Assay [4] has as its system Cavia porcellus. The experiment in a line: In vivo PAF induced bronchoconstriction tested in guinea pig. In kind it is functional. A digest of the protocol:
(§2)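 Anesthetized guinea pigs, compound given po in H2O 2 h before iv PAF challenge (0.05 mg/kg); bronchoconstriction (Konzett-Rosler) and hemoconcentration measured. ED50 from dose-response curves, at least five doses, four to seven animals per dose.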

Assay [5] has as its system Cavia porcellus. The experiment in a line: In vivo PAF induced hemoconcentration tested in guinea pig. In kind it is functional. A digest of the protocol:
as §2

Chain of Platelet-activating factor receptor (P25105 whole entry): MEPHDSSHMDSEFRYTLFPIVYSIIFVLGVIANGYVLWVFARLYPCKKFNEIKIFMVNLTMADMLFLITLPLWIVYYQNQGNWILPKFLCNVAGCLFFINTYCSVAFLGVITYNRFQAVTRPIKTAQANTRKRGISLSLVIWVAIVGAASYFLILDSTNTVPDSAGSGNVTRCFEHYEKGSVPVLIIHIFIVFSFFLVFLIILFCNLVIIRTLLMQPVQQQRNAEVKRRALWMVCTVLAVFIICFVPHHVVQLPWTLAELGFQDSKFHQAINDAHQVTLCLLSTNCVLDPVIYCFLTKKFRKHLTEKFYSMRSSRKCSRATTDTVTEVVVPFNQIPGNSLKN

The inhibition in vivo is how much of the control response was suppressed. Low readings indicate little suppression, high ones strong suppression. What is called IC50 is the concentration needed to halve the response being measured. As for `COc1cc(CCc2ccc(C3=Cc4ccccc4C4=NCC(C)(C)CN34)cc2)cc(OC)c1OC`, the values for the inhibition in vivo at 20 mg/kg in the assay on Cavia porcellus [1] and in the assay with Cavia porcellus [2] were 17% and 23%, respectively. The same compound returned an IC50 in assay [3] of 500 nM.

As usually defined, the ED50 is the dose that gives a 50% effect, or the effect in half of the subjects. For the compound `COc1cc(CCc2ccc(C3=Cc4oc(C)cc4C4=NCCN34)cc2)cc(OC)c1OC`, the ED50 was above 10 mg/kg in the assay with Cavia porcellus [4] and 10 mg/kg with Cavia porcellus [5]. In addition, the IC50 in assay [3] came to 50 nM.

In assay [3], `COc1cc(CCc2ccc(-c3cc4ccccc4c4nc(C)cn34)cc2)cc(OC)c1OC` returned a half-maximal inhibitory concentration (IC50) of 35000 nM.

As to `COc1cc(CCc2ccc(-c3cc4ccccc4c4nnc(C)n34)cc2)cc(OC)c1OC`, in assay [3], the IC50 came to 9500 nM.

`COc1cc(CCc2ccc(C3=Cc4ccccc4C4=NC(C)CN34)cc2)cc(OC)c1OC` (stereo unspecified): the values for the 50% effective dose (ED50) in the assay on Cavia porcellus [4] and in the assay on Cavia porcellus [5] were 16 mg/kg and 10 mg/kg, respectively. In assay [3], this compound gave an IC50 of 220 nM.

Regarding `COc1cc(CCc2ccc(C3=Cc4ccsc4C4=NCCN34)cc2)cc(OC)c1OC`, the ED50 was found to be 0.8 mg/kg in the assay on Cavia porcellus [4] and 1.1 mg/kg with Cavia porcellus [5]. Moreover, in assay [3], the IC50 stood at 10 nM.

As for `COc1cc(CCc2ccc(C3=Nc4ccccc4C4=NCCN34)cc2)cc(OC)c1OC`, the ED50 is 31.4 mg/kg with Cavia porcellus [4] and 31.9 mg/kg in the assay with Cavia porcellus [5]. In assay [3], this compound showed an IC50 of 1140 nM.

As for `COc1cc(CCc2ccc(C3=Cc4ccccc4C4=NCCN34)cc2)cc(OC)c1OC`, the ED50 stood at 4.2 mg/kg in the assay on Cavia porcellus [4] and 5 mg/kg in the assay with Cavia porcellus [5].

Consider `COc1cc(CCc2ccc(C3=Cc4ccccc4C4=NCCCN34)cc2)cc(OC)c1OC`, for which the values for the 50% effective dose (ED50) with Cavia porcellus [4] and in the assay with Cavia porcellus [5] were 4.7 mg/kg and 3 mg/kg, respectively. The concentration for half-maximal inhibition (IC50) in assay [3] worked out at 40 nM.

For the compound `COc1cc(CCc2ccc(C3=Cc4ccccc4C4=NC(C)(C)CN34)cc2)cc(OC)c1OC`, the inhibition in vivo at 20 mg/kg in the assay with Cavia porcellus [1] is 24%; in the assay on Cavia porcellus [2] it was 17.9%. The same compound showed an IC50 in assay [3] of 60 nM.

On to `COc1cc(CCc2ccc(-c3cc4ccccc4c4nccn34)cc2)cc(OC)c1OC`, for which the 50% inhibitory concentration (IC50) in assay [3] stood at 89000 nM.
